In ChEMBL document CHEMBL1153581, “Synthesis, antiviral and anticancer activity of some novel thioureas derived from N-(4-nitro-2-phenoxyphenyl)-methanesulfonamide” (Eur J Med Chem, 2009):
In brackets after ≈: the same amount, converted by molar mass.

Legend:
[1] = system: Sindbis virus; assay: Antiviral activity against Sindbis virus infected in african green monkey Vero cells assessed as protection against virus-induced cytopathogenicity; assay type: functional
[2] = Cytotoxicity against african green monkey Vero cells assessed as change in cell morphology; assay type: cell-based; conditions: chlorocebus sabaeus
Method in brief: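 Vero cell cultures were used for the broad-spectrum antiviral screen. The MCC endpoint is the lowest concentration that causes a microscopically detectable alteration of cell morphology. Activity was called when 5 × MIC < MCC.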

[3] = system: Human alphaherpesvirus 1; assay: Antiviral activity against acyclovir-resistant thymidine kinase-deficient HSV1 KOS infected in human HEL cells assessed as protection against virus-induced cytopathogenicity; assay type: functional; conditions: Human alphaherpesvirus 1, KOS
[4] = system: HeLa; assay: Cytotoxicity against human HeLa cells assessed as change in cell morphology; assay type: functional
Method in brief: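 The minimum cytotoxic concentration (MCC) is the concentration causing a microscopically detectable alteration of cell morphology in the uninfected host cell culture.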

[5] = system: Vesicular stomatitis virus; assay: Antiviral activity against Vesicular stomatitis virus infected in human HeLa cells assessed as protection against virus-induced cytopathogenicity; assay type: functional
[6] = system: Coxsackievirus B4; assay: Antiviral activity against Coxsackievirus B4 infected in african green monkey Vero cells assessed as protection against virus-induced cytopathogenicity; assay type: functional; conditions: Enterovirus B
[7] = system: Coxsackievirus B4; assay: Antiviral activity against Coxsackievirus B4 infected in human HeLa cells assessed as protection against virus-induced cytopathogenicity; assay type: functional; conditions: Enterovirus B
[8] = system: Mammalian orthoreovirus 1; assay: Antiviral activity against Reovirus 1 infected in african green monkey Vero cells assessed as protection against virus-induced cytopathogenicity; assay type: functional
[9] = system: Human alphaherpesvirus 1; assay: Antiviral activity against HSV1 KOS infected in HEL cells assessed as protection against virus-induced cytopathogenicity; assay type: functional; conditions: Human alphaherpesvirus 1, KOS
[10] = system: Human alphaherpesvirus 2; assay: Antiviral activity against Herpes simplex virus 2 infected in HEL cells assessed as protection against in virus-induced cytopathogenicity; assay type: functional
[11] = system: Punta Toro virus; assay: Antiviral activity against Punta Toro virus infected in african green monkey Vero cells assessed as protection against virus-induced cytopathogenicity; assay type: functional
[12] = system: Vesicular stomatitis virus; assay: Antiviral activity against sVesicular stomatitis virus infected in HEL cells assessed as protection against virus-induced cytopathogenicity; assay type: functional
[13] = Cytotoxicity against HEL cells assessed as change in cell morphology; assay type: cell-based; conditions: human
Method in brief: (§1)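 HEL cell cultures examined under the microscope. Minimal cytotoxic concentration (MCC) is the concentration that causes a microscopically detectable alteration of cell morphology. Compounds were tested at subtoxic concentrations alongside the antiviral tests.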

[14] = system: Human respirovirus 3; assay: Antiviral activity against Parainfluenza-3 virus infected in african green monkey Vero cells assessed as protection against virus-induced cytopathogenicity; assay type: functional
[15] = system: Respiratory syncytial virus; assay: Antiviral activity against RSV infected in human HeLa cells assessed as protection against virus-induced cytopathogenicity; assay type: functional
[16] = system: Human alphaherpesvirus 3; assay: Antiviral activity against Varicella Zoster Virus OKA infected in HEL cells assessed as reduction in virus plaque formation; assay type: functional, organism-based; conditions: Human alphaherpesvirus 3, OKA
Method in brief: (§2)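 Plaque reduction in HEL cells against CMV (AD-169, Davis) or VZV (TK⁺ OKA, TK⁻ 07/1), using a virus input of 20 PFU. EC50 is the concentration that reduced plaque formation by 50%.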

[17] = system: Human betaherpesvirus 5; assay: Antiviral activity against Cytomegalovirus AD169 infected in HEL cells assessed as reduction in virus plaque formation; assay type: functional, organism-based; conditions: Human betaherpesvirus 5, AD169, HEL; method in brief: as §2
[18] = Cytotoxicity against Cytomegalovirus infected HEL cells assessed as reduction in cell growth; assay type: cell-based; conditions: human
[19] = system: Cytomegalovirus; assay: Antiviral activity against Cytomegalovirus Davis infected in HEL cells assessed as reduction in virus plaque formation; assay type: functional, organism-based; conditions: Human betaherpesvirus 5, Davis; method in brief: as §2
[20] = system: Human immunodeficiency virus 2; assay: Antiviral activity against HIV-2 ROD infected human MT4 cells assessed as protection against virus-induced cytopathogenicity; assay type: functional, organism-based; conditions: Human immunodeficiency virus 2, ISOLATE ROD
Method in brief: (§3)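 HIV-1 (IIIB) or HIV-2 (ROD) infection of MT-4 cells, scored as protection against virus-induced cytopathicity. IC50 was derived from protection.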

[21] = Cytotoxicity against Varicella Zoster Virus infected human […] cells assessed as change in cell morphology; assay type: cell-based
[22] = system: Human alphaherpesvirus 3; assay: Antiviral activity against thymidine kinase deficient Varicella Zoster Virus 07/1 infected in HEL cells assessed as reduction in virus plaque formation; assay type: functional, organism-based; conditions: Human alphaherpesvirus 3, 07/1, HEL; method in brief: as §2
[23] = Cytotoxicity against HIV-1 3B infected human MT4 cells; assay type: cell-based; conditions: HIV-1 3B-infected MT4 cells
[24] = Cytotoxicity against Varicella Zoster Virus infected human […] cells assessed as reduction in cell growth; assay type: cell-based
[25] = system: Human immunodeficiency virus 1; assay: Antiviral activity against HIV-1 3B infected human MT4 cells assessed as protection against virus-induced cytopathogenicity; assay type: functional, organism-based; conditions: Human immunodeficiency virus 1, 3B; method in brief: as §3
[26] = Cytotoxicity against Cytomegalovirus infected HEL cells assessed as change in cell morphology; assay type: cell-based; conditions: human; method in brief: as §1

Row | Structure (SMILES) | MIC50 [1] | MCC [2] | MIC50 [3] | MCC [4] | MIC50 [5] | MIC50 [6] | MIC50 [7] | MIC50 [8] | MIC50 [9] | MIC50 [10] | MIC50 [11] | MIC50 [12] | MCC [13] | MIC50 [14] | MIC50 [15] | EC50 [16] | EC50 [17] | CC50 [18] | EC50 [19] | CC50 [21] | also measured
1 | NC(=O)c1ncn([C@@H]2O[C@H](CO)[C@@H](O)[C@H]2O)n1 [RIBAVIRIN] | > 250 mg/L | > 250 µg/mL | > 250 mg/L | > 250 µg/mL | 30 mg/L (≈ 123 µM) | > 250 mg/L | 150 mg/L (≈ 614 µM) | 150 mg/L (≈ 614 µM) | 250 mg/L (≈ 1020 µM) | 250 mg/L (≈ 1020 µM) | 250 mg/L (≈ 1020 µM) | 150 mg/L (≈ 614 µM) | > 250 µg/mL | 150 mg/L (≈ 614 µM) | 50 mg/L (≈ 205 µM) | – | – | – | – | – | –
2 | Nc1nc2c(ncn2COCCO)c(=O)[nH]1 [ACYCLOVIR] | – | – | 50 mg/L (≈ 222 µM) | – | – | – | – | – | – | 0.4 mg/L (≈ 1.78 µM) | – | > 250 mg/L | > 250 µg/mL | – | – | – | – | – | – | – | –
3 | CS(=O)(=O)Nc1ccc(NC(=S)NCCc2ccccc2)cc1Oc1ccccc1 | > 1.6 mg/L | 8 µg/mL | > 8 mg/L | 40 µg/mL | > 8 mg/L | > 1.6 mg/L | > 8 mg/L | > 1.6 mg/L | > 8 mg/L | > 8 mg/L | > 1.6 mg/L | > 8 mg/L | 40 µg/mL | > 1.6 mg/L | > 8 mg/L | > 20 mg/L | > 20 mg/L | 48 mg/L (≈ 109 µM) | > 20 mg/L | ≥ 100 mg/L | IC50 [20]: > 20.8 mg/L; EC50 [22]: > 20 mg/L; CC50 [23]: 20.8 mg/L (≈ 47.1 µM); CC50 [24]: 48 mg/L (≈ 109 µM); IC50 [25]: > 20.8 mg/L; CC50 [26]: 100 mg/L (≈ 226 µM)
4 | C=CCNC(=S)Nc1ccc(NS(C)(=O)=O)c(Oc2ccccc2)c1 | > 40 mg/L | 200 µg/mL | > 40 mg/L | 200 µg/mL | > 40 mg/L | > 40 mg/L | > 40 mg/L | > 40 mg/L | > 40 mg/L | > 40 mg/L | > 40 mg/L | > 40 mg/L | 200 µg/mL | ≥ 24 mg/L | 40 mg/L (≈ 106 µM) | 58.5 mg/L (≈ 155 µM) | 54.7 mg/L (≈ 145 µM) | 82.4 mg/L (≈ 218 µM) | 54.7 mg/L (≈ 145 µM) | > 100 mg/L | IC50 [20]: > 12.8 mg/L; EC50 [22]: 49 mg/L (≈ 130 µM); CC50 [23]: 101 mg/L (≈ 269 µM); CC50 [24]: 82.4 mg/L (≈ 218 µM); IC50 [25]: > 87.2 mg/L; CC50 [26]: > 100 mg/L
5 | Nc1ncnc2c1ncn2C[C@H](O)CO [(S)-DHPA] | > 250 mg/L | > 250 µg/mL | – | > 250 µg/mL | 150 mg/L (≈ 717 µM) | > 250 mg/L | 150 mg/L (≈ 717 µM) | 250 mg/L (≈ 1190 µM) | – | – | > 250 mg/L | – | – | 50 mg/L (≈ 239 µM) | > 250 mg/L | – | – | – | – | – | –
6 | Nc1ccn(C[C@@H](CO)OCP(=O)(O)O)c(=O)n1.O.O [CIDOFOVIR] | – | – | – | – | – | – | – | – | – | – | – | – | – | – | – | 0.0095 mg/L | 0.24 mg/L | 57 mg/L | 0.37 mg/L | > 50 mg/L | EC50 [22]: 12.6 mg/L; CC50 [24]: 244 mg/L; CC50 [26]: 400 mg/L
7 | CS(=O)(=O)Nc1ccc(NC(=S)NC2CCCCC2)cc1Oc1ccccc1 | > 1.6 mg/L | 8 µg/mL | > 8 mg/L | 40 µg/mL | > 8 mg/L | > 1.6 mg/L | > 8 mg/L | > 1.6 mg/L | > 8 mg/L | > 8 mg/L | > 1.6 mg/L | > 8 mg/L | 40 µg/mL | > 1.6 mg/L | > 8 mg/L | > 20 mg/L | > 4 mg/L | 33.6 mg/L (≈ 80.1 µM) | > 4 mg/L | ≥ 4 mg/L | IC50 [20]: > 35.3 mg/L; EC50 [22]: > 0.8 mg/L; CC50 [23]: 35.3 mg/L (≈ 84.1 µM); CC50 [24]: 82.4 mg/L (≈ 196 µM); IC50 [25]: > 35.3 mg/L; CC50 [26]: 20 mg/L (≈ 47.7 µM)
